# Screens from PubChem BioAssay.
# Diaph inh CS = counter-screen for diaphorase-based assays: diaphorase inhibitors and chemical oxidizers. hit rate 0.69% among 190,000. inhibition, % at 20 µM. diaphorase resazurin-to-resorufin fluorescence, NADH, 16 min; bacterial (C. kluyveri) enzyme, not human;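 active = primary screen inhibition at 20 µM above a set limit, cut at about 50% in these data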;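 note: plate controls were DMSO with full reaction for no effect and wells lacking NADH for full effect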
#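 Assay system: diaphorase enzyme from Clostridium kluyveri; Input: enzyme working solution with 0.14 U/mL diaphorase; Timing: 16 min at room temperature; Technique: resorufin fluorescence, excitation 544 nm, emission 590 nm; Benchmarks: positive control minus NADH, DMSO neutral control.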
# Diaph act CS = diaphorase activation or chemical reduction counter-screen; AID 1229; Diaphorase/resazurin coupled assay, resorufin fluorescence, 16 min; active compounds read high; 1 = vehicle wells, 0 = NADH-free wells; activation factor at 20 µM; hit rate 0.005% among 190,000;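 active = diaphorase activity raised at least twofold by the compound at 20 µM; inactive = activation factor below 2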
#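 Measured by – red resorufin fluorescence at 544/590 nm excitation/emission · Test system – Clostridium kluyveri diaphorase, purified enzyme · Incubation – reaction time 16 min, room temperature · Buffer or medium – 50 mM HEPES pH 7.4 with 4.542 mM MgCl2, 0.005% Tween 20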
# L major viab = Leishmania major promastigote growth inhibition | AID 1063 | Leishmania major promastigotes, resazurin fluorescence viability | hit rate 9% among 200,000 | inhibition, % at 10 µM;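 note: promastigotes grown with compound for 44 hours at 28 °C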
# Redox H2O2 prof = compounds producing H2O2 with reducing agent – biochemical, NIH compound library profiling, artefact control for MLSCN library redox annotation, primary screen; DTT-dependent redox cycling H2O2, phenol red/HRP absorbance; 100% = 100 µM peroxide control, 0% = buffer; activation, % at 10 µM; hit rate 0.03% among 200,000; AID 878;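 active = activation of at least 50% relative to the plate's high and low controls in the primary single-dose screen; inactive = activation below 50%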;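 note: compound incubated with DTT at 0.8 mM final as the reducing agent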
# PfGluPho inh = PfG6PD (Plasmodium falciparum) enzyme inhibition; hit rate 0.78% among 350,000; inhibition, % at 20 µM; PfGluPho enzyme, NADPH resazurin-diaphorase fluorescence;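 active = inhibition reaching at least a set limit at 20 µM in the primary screen, cut at about 59% in these data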;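 note: 0% = DMSO wells with substrate and 100% = DMSO wells lacking glucose-6-phosphate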
# G6PDH CS = counter-screen for G6PDH assay hits: L. mesenteroides G6PDH inhibition | hit rate 0.12% among 200,000 | inhibition, % at 5 µM | Purified L. mesenteroides G6PDH, diaphorase/resazurin coupled fluorescence, 45 min
# The depositor's hits bear a star; . = no result given. Only a selection was taken, and hits are over-represented in it overall. Cut-off read from the data, not from the text of the source, unless noted: active = inhibition above about 50%; inactive = the rest.
SMILES,Diaph inh CS,Diaph act CS,L major viab,Redox H2O2 prof,PfGluPho inh,G6PDH CS
CCOC(=O)C1(CCOc2ccccc2)CCN(Cc2cnc(C)s2)CC1,7.5,0.9,78.9*,0.0,18.6,12.2
O=C(COc1ccc(S(=O)(=O)NC2CCCCC2)cc1)NCCC1=CCCCC1,21.2,0.8,58.6*,0.8,15.1,9.5
COc1ccc(Cl)cc1N(CC(=O)N1CCCC1)S(C)(=O)=O,.,.,.,.,-8.2,.
O=C(NC(c1ccc(Cl)cc1)c1c(O)ccc2ccccc12)c1ccccc1 (stereo not drawn),20.3,0.8,99.2*,0.0,3.7,-11.1
C=CCC(C(=O)NC(C)c1ccccc1)C(=O)NC(C)c1ccccc1 (stereo not drawn),.,.,.,.,-0.2,.
COc1ccc(-c2cc(-c3ccccc3)c(C#N)c(S(C)=O)n2)cc1 (stereo not drawn),16.5,0.8,100.4*,0.3,-1.1,-3.0
CC(=O)N1N=C(c2ccccc2O)OC1(C)CC(=O)Nc1ccccc1 (stereo not drawn),-8.2,1.1,60.3*,0.1,-18.4,12.9
COc1ccc(NC(=O)[C@@H](NC(N)=O)C(C)C)cc1Cl,16.5,0.8,19.5,-0.4,0.0,-2.7
CC[n+]1c(/C=C/Nc2ccccc2)oc2ccc(OC)cc21,17.4,0.8,17.9,-0.3,26.1,8.9
COC(=O)c1ccc(NC(=O)C2CCN(C(=O)Nc3ccccc3)CC2)cc1,.,.,.,.,-3.9,.
COc1cccc(NC(=O)CN(c2ccc(C)cc2)S(=O)(=O)c2c(C)nn(C)c2C)c1,14.5,0.9,38.6,-2.7,-2.6,-2.7
O=C(CCC1CCCCC1)N1CCN(Cc2ccc3c(c2)OCO3)CC1,17.7,0.8,96.0*,2.2,-9.3,-5.2
O=C(Nc1ccc(Cl)c([N+](=O)[O-])c1)c1ccc(NCCCN2CCOCC2)c([N+](=O)[O-])c1,-15.8,1.2,45.0,-4.4,-8.1,-59.9
CCN(CC)c1ccc(NC(=O)COC(=O)c2ccc3ccccc3n2)cc1,0.0,1,2.1,4.3,7.4,7.4
OC(CON=C1c2ccccc2-c2ccccc21)CN1CCNCC1 (stereo not drawn),7.7,0.9,91.6*,-1.1,3.2,-2.5
COc1ccc(CNCC(O)COc2cccc3c2OC(C)(C)C3)cc1 (stereo not drawn),5.6,0.9,86.1*,-1.4,-15.3,0.2
N#Cc1nc(-c2ccco2)oc1NCc1cccnc1,-1.5,1,-1.0,-0.2,-13.2,4.7
OC(COc1cccc2ccccc12)CN1CCCC1 (stereo not drawn),5.1,0.9,100.3*,-3.2,8.9,6.6
Cc1ccc(S(=O)(=O)N(CC(=O)NCCSCc2ccco2)c2cc(C)ccc2C)cc1,.,.,99.9*,0.5,14.6,.
COc1ccc(-c2nc(C#N)c(NCc3cccnc3)o2)cc1OC,-1.1,1,95.6*,1.9,0.9,6.6
CCOC(=O)N1CCN(C(=O)c2ccccc2NC(=O)COc2ccccc2)CC1,.,.,.,.,-12.5,.
COc1ccc(C(C(=O)NC2CCCC2)N(C(=O)c2snc(-c3ccc(F)cc3)c2N)c2cccc(F)c2)cc1 (stereo not drawn),-2.4,1,7.6,0.0,-9.5,-15.9
C=CCOc1c(Br)cc(CNn2nnnc2N)cc1OC,12.3,0.9,100.5*,-1.1,16.2,5.9
C=C(C)C1CC=C(C)/C(=N/NC(=O)c2cccc([N+](=O)[O-])c2)C1 (stereo not drawn),-2.0,1,100.2*,0.0,8.3,1.5
COc1cc(CNC(=O)c2cc3ccccc3oc2=O)cc(OC)c1OC,.,.,.,.,-15.7,.
COC(=O)c1ccc(/C=C/C(=O)c2ccc(OC)c(OC)c2)cc1,3.3,1,39.6,2.1,-13.9,1.5
CCCOc1ccc(C(=O)CCN2CCN(C(=O)OCC)CC2)cc1,6.2,0.9,96.1*,-0.4,15.1,9.3
Cc1onc(-c2ccccc2)c1C(=O)Nc1sc2c(c1C(N)=O)CCC2,15.2,0.8,23.6,-0.7,12.7,14.9
COc1ccc(NC(=S)NCCCN2CCCC2)cc1Cl,-7.8,1.1,22.5,-2.0,39.8,4.5
